Values joined by “and” are separate entries in the source; they are usually repeats but may differ in a detail not shown here. Equal entries are not always repeated.
Experiments:
[1] = The compound was evaluated for the pKa units relative to N-methyl-piperazine.; type: physicochemical
[2] = Relative protonation energy of the compound
[3] = The compound was evaluated for the pKa units relative to N-methyl-piperazine; type: physicochemical
[4] = target: T1, 5-hydroxytryptamine receptor 1B (Homo sapiens, UniProt P28222); test: Agonist-induced [35S]GTP-gamma-S, binding in CHO cells stably transfected with human 5-hydroxytryptamine 1B receptor; type: functional, cell-based
Method in brief: (§1)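 [35S]GTPγS binding stimulated by agonist, measured in CHO cells stably transfected with the human 5-HT1D or 5-HT1B receptor. EC50 values are the logarithmic mean of 2–3 independent determinations. Maximum variance of individual log(EC50) values from the mean was 4%.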

[5] = target: T1, 5-hydroxytryptamine receptor 1B; test: Efficacy of compound was evaluated relative to human 5-hydroxytryptamine 1B receptor using [35S]GTP-gamma-S, as radioligand; type: functional
[6] = target: Serotonin 1 receptors; 5-HT1B & 5-HT1D (Homo sapiens) (UniProt P28222+P28221); test: Selectivity towards 5-HT1D and to that of 5-HT1B in CHO cells; type: cell-based
Method in brief: (§2)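 Radioligand binding to human 5-HT1D and 5-HT1B receptors stably expressed in CHO cells. Radioligand was used at approximately its KD for each receptor. IC50 values are the logarithmic mean of 2–5 independent determinations, each run in duplicate. Maximum variance from the mean of log(IC50) was 4%. Selectivity is IC50(1B)/IC50(1D).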

[7] = Rate of clearance in rat was determined; type: ADME, organism-based; details: plasma, read-out: Clp
Method in brief: (§3)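 Male Sprague–Dawley rats (~300 g) were fasted overnight and tail-artery cannulated under isoflurane, then allowed to recover for at least 30 min. Each received 3 mg/kg by tail-vein bolus (3 mg/mL in PEG 300:5 mM HCl 25:75) or by gavage (0.6 mg/mL in PEG 400:5 mM HCl 25:75), three rats per route. Serial blood was sampled up to 6 h. Plasma was analysed by solid-phase extraction and reverse-phase HPLC with fluorescence detection (ex 235, em 370 nm) against spiked-plasma calibration curves.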

[8] = Oral bioavailability in rat; type: ADME, organism-based; details: in vivo; method in brief: as §3
[9] = pKa value was determined; type: physicochemical
Method in brief: (§4)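 Potentiometric titration in MeOH–H2O cosolvent with ionic strength set by 0.15 M KCl. Three titrations at different water/cosolvent ratios gave psKa values. Aqueous pKa was obtained by Yasuda–Shedlovsky extrapolation to 100% water, plotting psKa + log[H2O] against 1/ε.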

[10] = target: T1, 5-hydroxytryptamine receptor 1B; test: Efficacy was evaluated relative to human 5-HT1B receptor using [35S]GTP-gamma-S, as radioligand; type: functional
[11] = target: T1, 5-hydroxytryptamine receptor 1B; test: Displacement of specific [3H]5-HT binding to cloned human 5-hydroxytryptamine 1B receptor expressed in CHO cells; type: cell-based; method in brief: as §2
[12] = target: T2, 5-hydroxytryptamine receptor 1D (Homo sapiens, UniProt P28221); test: Displacement of specific [3H]5-HT binding to cloned human 5-hydroxytryptamine 1D receptor expressed in CHO cells; type: cell-based; method in brief: as §2
[13] = target: T2, 5-hydroxytryptamine receptor 1D; test: Agonist-induced [35S]GTP-gamma-S, binding in CHO cells stably transfected with human 5-hydroxytryptamine 1D receptor; type: functional, cell-based; method in brief: as §1
[14] = target: T2, 5-hydroxytryptamine receptor 1D; test: Efficacy was evaluated relative to human 5-hydroxytryptamine 1D receptor using [35S]GTP-gamma-S, as radioligand; type: functional
[15] = Cmax in rat; type: ADME, organism-based; details: in vivo; method in brief: as §3
[16] = pKa value by potentiometric method; type: physicochemical; method in brief: as §4
Rattus norvegicus [17] = test: Oral absorption study in rat plasma obtained from hepatic portal vein after 2 hours of administration of 3 mg/kg orally; type: functional, organism-based; parameters: dose 3 mg/kg
Method in brief: (§5)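 Male Sprague–Dawley rats, fasted overnight and with no surgery, received 3 mg/kg orally as a 0.6 mg/mL solution in PEG 400:5 mM HCl (25:75 v/v). Terminal blood was taken from the heart and hepatic portal vein under isoflurane at 0.5 and 2 h, three rats per time point. Plasma drug was measured by electrospray mass spectrometry. Values are mean ± SEM.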

Rattus norvegicus [18] = test: Oral absorption study in rat plasma obtained from cardiac blood samples after 0.5 hours of administration of 3 mg/kg orally; type: functional, organism-based; parameters: dose 3 mg/kg; method in brief: as §5
Rattus norvegicus [19] = test: Oral absorption study in rat plasma obtained from cardiac blood samples after 2 hours of administration of 3 mg/kg orally; type: functional, organism-based; parameters: dose 3 mg/kg; method in brief: as §5
Rattus norvegicus [20] = test: Oral absorption study in rat plasma obtained from hepatic portal vein after 0.5 hours of administration of 3 mg/kg orally; type: functional, organism-based; parameters: dose 3 mg/kg; method in brief: as §5

T2 sequence (P28221 whole entry): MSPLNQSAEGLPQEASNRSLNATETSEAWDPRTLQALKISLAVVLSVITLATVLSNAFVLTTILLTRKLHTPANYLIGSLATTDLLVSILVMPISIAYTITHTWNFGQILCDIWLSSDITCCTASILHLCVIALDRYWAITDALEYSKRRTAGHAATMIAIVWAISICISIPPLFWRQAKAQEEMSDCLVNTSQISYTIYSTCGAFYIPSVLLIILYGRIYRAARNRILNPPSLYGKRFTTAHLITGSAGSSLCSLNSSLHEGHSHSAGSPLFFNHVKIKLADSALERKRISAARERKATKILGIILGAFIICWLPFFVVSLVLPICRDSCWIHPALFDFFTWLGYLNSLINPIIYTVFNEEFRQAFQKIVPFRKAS
T1 sequence (P28222 whole entry): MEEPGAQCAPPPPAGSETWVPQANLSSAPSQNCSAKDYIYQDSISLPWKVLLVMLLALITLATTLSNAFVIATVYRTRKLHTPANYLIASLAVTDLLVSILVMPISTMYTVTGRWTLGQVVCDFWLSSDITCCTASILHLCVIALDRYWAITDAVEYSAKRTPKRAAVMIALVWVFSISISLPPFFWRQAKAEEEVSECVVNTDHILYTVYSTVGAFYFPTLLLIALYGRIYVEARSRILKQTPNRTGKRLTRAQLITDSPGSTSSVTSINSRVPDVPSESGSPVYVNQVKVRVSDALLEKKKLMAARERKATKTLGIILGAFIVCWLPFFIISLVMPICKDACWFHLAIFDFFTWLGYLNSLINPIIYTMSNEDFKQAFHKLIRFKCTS

Row | delta pKa [1] | RPE [2] | delta pKa [3] | EC50 [4] [nM] | Efficacy [5] [%] | Selectivity [6] | clearance [7] [mL/min/kg] | bioavailability [8] [%] | pKa [9] | Efficacy [10] [%] | IC50 [11] [nM] | IC50 [12] [nM] | EC50 [13] [nM] | Efficacy [14] [%] | Cmax [15] [ng/mL] | pKa [16] | Structure (SMILES) | Plasma concentration (Rattus norvegicus [17]) [ng/mL] | Plasma concentration (Rattus norvegicus [18]) [ng/mL] | Plasma concentration (Rattus norvegicus [19]) [ng/mL] | Plasma concentration (Rattus norvegicus [20]) [ng/mL]
1 | 0 | 0 | – | – | – | – | – | – | – | – | – | – | – | – | – | – | CN1CCCCC1 [N-METHYLPIPERIDINE] | – | – | – | –
2 | -1.83 | 4.42 and 2.5 | -3.24 | – | – | – | – | – | – | – | – | – | – | – | – | – | CN1CCCC(F)C1 (centres undefined) | – | – | – | –
3 | – | – | – | 430 | 71 | 140 | 84 | 27 | 8.3 | – | – | – | – | – | – | – | Fc1cccc(CCN2CCN(CCCc3c[nH]c4ccc(-n5cnnc5)cc34)CC2)c1 | – | – | – | –
4 | – | – | – | 10000 | – | 118 | 43 | 11 | – | 78 | 1000 | 8.5 | 34 | 100 | 157 | 5.9 | FC(F)(Cc1c[nH]c2ccc(-n3cnnc3)cc12)CN1CCC(OCc2ccccc2)CC1 | – | – | – | –
5 | – | – | – | – | – | 107 | 67 | – | – | – | 1600 | 15 | 35 | 78 | – | – | Fc1cccc(CCN2CCN(CC(F)(F)Cc3c[nH]c4ccc(-n5cnnc5)cc34)CC2)c1 | 61 | < 4 | < 4 | 503
6 | – | – | – | 450 | – | 69 | – | 14 | – | 77 | 62 | 0.9 | 0.9 | – | – | 8.7 | FC(Cc1c[nH]c2ccc(-n3cnnc3)cc12)CN1CCC(Cc2ccccc2)CC1 (centres undefined) | 258 | 196 | 46 | 781
